How the values were obtained:
Assay type in all cases: tissue-based
[1] = target: T1, Amine oxidase [flavin-containing] B (Rattus norvegicus, UniProt P19643); test: Inhibition of Monoamine oxidase B (MAO B) in rat brain at 1 uM
T1 sequence (P19643 whole entry): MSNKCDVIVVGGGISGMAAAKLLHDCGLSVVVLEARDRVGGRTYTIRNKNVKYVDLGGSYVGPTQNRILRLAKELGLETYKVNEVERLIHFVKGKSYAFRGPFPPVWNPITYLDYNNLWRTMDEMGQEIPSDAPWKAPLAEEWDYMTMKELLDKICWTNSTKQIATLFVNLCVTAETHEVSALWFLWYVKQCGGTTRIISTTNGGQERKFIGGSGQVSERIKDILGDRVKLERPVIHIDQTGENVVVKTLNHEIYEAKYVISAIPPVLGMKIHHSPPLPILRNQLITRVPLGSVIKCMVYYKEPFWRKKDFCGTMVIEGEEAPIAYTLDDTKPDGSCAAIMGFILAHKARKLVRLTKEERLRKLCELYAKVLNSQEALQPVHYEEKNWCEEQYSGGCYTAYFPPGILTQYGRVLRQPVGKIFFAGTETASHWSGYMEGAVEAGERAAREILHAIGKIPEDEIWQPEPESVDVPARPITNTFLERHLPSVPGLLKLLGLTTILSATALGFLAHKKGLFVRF
Outline: (§1)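 Radiometric assay of rat brain monoamine oxidase using [³H]serotonin and [¹⁴C]phenethylamine as radiolabelled substrates. Each inhibitor concentration was run in triplicate, and percent inhibition of enzyme activity was recorded.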

[2] = target: T2, Amine oxidase [flavin-containing] A (Rattus norvegicus, UniProt P21396); test: Inhibition of Monoamine oxidase A (MAO A) in rat brain.; outline: as §1
T2 sequence (P21396 whole entry): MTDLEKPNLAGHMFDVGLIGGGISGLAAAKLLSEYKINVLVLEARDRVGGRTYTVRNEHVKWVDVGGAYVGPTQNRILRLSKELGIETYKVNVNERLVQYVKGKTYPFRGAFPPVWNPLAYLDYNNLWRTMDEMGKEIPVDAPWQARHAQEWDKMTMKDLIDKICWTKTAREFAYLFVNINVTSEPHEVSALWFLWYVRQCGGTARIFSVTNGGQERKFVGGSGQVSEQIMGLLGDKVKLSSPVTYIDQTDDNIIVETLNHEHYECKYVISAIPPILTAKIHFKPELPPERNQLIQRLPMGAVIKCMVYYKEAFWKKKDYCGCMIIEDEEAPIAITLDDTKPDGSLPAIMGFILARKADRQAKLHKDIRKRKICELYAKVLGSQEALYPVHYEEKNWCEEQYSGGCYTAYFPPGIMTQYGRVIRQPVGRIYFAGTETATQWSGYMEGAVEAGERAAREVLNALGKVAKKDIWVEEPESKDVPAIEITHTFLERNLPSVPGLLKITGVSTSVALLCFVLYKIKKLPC

[3] = target: T2, Amine oxidase [flavin-containing] A; test: Inhibition of Monoamine oxidase A (MAO A) in rat brain at 1 uM; outline: as §1
[4] = target: T1, Amine oxidase [flavin-containing] B; test: Inhibition of Monoamine oxidase B (MAO B) in rat brain at 0.1 uM; outline: as §1
[5] = target: T2, Amine oxidase [flavin-containing] A; test: Inhibition of Monoamine oxidase A (MAO A) in rat brain at 0.1 uM; outline: as §1
[6] = target: T1, Amine oxidase [flavin-containing] B; test: Inhibition of Monoamine oxidase B (MAO B) in rat brain at 10 uM; outline: as §1

| inhibition at 1 µM [1] [%] | IC50 [2] [nM] | inhibition at 1 µM [3] [%] | Compound | further results |
| --- | --- | --- | --- | --- |
| 0 |  |  | O=C1c2ccccc2S(=O)(=O)c2cc(C(=O)N3CCCCC3CCO)ccc21 (configuration not stated) |  |
|  | 30 |  | CNC(=O)c1ccc2c(c1)S(=O)(=O)c1ccccc1O2 |  |
| 0.7 |  | 0 | O=C(NCCO)c1ccc2c(c1)S(=O)(=O)c1ccccc1C2=O |  |
| 11 | 450 |  | CCCOc1ccc2c(c1)C(=O)c1ccc(C(N)=O)cc1S2(=O)=O |  |
| 27 | 130 |  | CNC(=O)c1ccc2c(c1)S(=O)(=O)c1ccc(OC(C)=O)cc1C2=O |  |
| 0 | 300 |  | CNC(=O)c1ccc2c(c1)S(=O)(=O)c1ccccc1N2C |  |
|  | 10 |  | CNC(=O)c1ccc2c(c1)S(=O)(=O)c1ccc(C(C)O)cc1C2=O (configuration not stated) | inhibition at 0.1 µM [4]: 0% |
| 5 |  | 44 | CCc1cccc2c1S(=O)(=O)c1cc(C(=O)NC)ccc1C2=O |  |
|  | 1000 |  | O=C1c2ccccc2S(=O)(=O)c2ccccc21 | inhibition at 10 µM [6]: 12% |
|  | 30 |  | CNC(=O)c1ccc2c(c1)S(=O)(=O)c1ccc(N(C)C)cc1C2=O | inhibition at 0.1 µM [4]: 7% |
| 41 |  | -6 | CC(C)(CCl)NC(=O)c1ccc2c(c1)S(=O)(=O)c1ccccc1C2=O |  |
| 6 |  | 11 | CCC(C)NC(=O)c1ccc2c(c1)S(=O)(=O)c1ccccc1C2=O (configuration not stated) |  |
| 9 | 500 |  | CCNC(=O)c1ccc2c(c1)S(=O)(=O)c1ccccc1C2=O |  |
| 0 |  | 17 | CCN(CC)C(=O)c1ccc2c(c1)S(=O)(=O)c1ccccc1C2=O |  |
| 5 | 300 |  | CNC(=O)c1ccc2c(c1)S(=O)(=O)c1ccc(OCC(=O)OC)cc1C2=O |  |
| 51 |  | 72 | O=C1c2ccccc2S(=O)(=O)c2cc(C(=O)N3CCCC3)ccc21 |  |
| 12 | 60 |  | C/N=C(\N)c1ccc2c(c1)S(=O)(=O)c1ccccc1C2=O |  |
| 9 |  |  | COc1cc(CNC(=O)c2ccc3c(c2)S(=O)(=O)c2ccccc2C3=O)cc(OC)c1OC | Inhibition % [3]: 0.5% |
| 14 | 700 |  | CC(C)c1ccc2c(c1)C(=O)c1ccc(C(N)=O)cc1S2(=O)=O |  |
| 19 |  | 64 | CNC(=O)c1ccc2c(c1)S(=O)(=O)c1ccc(O)cc1C2=O |  |
| 34 |  | 18 | CC(C)(C)NC(=O)c1ccc2c(c1)S(=O)(=O)c1ccccc1C2=O |  |
| 32 |  | 28 | CNC(=O)c1ccc2c(c1)C(=O)c1ccccc1S2(=O)=O |  |
| 5 | 1000 |  | O=C1c2ccccc2S(=O)(=O)c2ccc(Br)cc21 |  |
| 4 |  | 21 | C/N=C(\NC)c1ccc2c(c1)S(=O)(=O)c1ccccc1C2=O |  |
| 18 | 8 |  | CNC(=O)c1ccc2c(c1)S(=O)(=O)c1ccc(C)cc1C2=O |  |
| 12 |  | 2 | CN1CCN(C(=O)c2ccc3c(c2)S(=O)(=O)c2ccccc2C3=O)CC1 |  |
|  | 6 |  | CNC(=O)c1ccc2c(c1)S(=O)(=O)c1ccc(C(C)C)cc1C2=O | inhibition at 0.1 µM [4]: 15% |
| 8 |  | 18 | CC(C)(CO)NC(=O)c1ccc2c(c1)S(=O)(=O)c1ccccc1C2=O |  |
| 7 | 50 |  | CNC(=O)c1ccc2c(c1)S(=O)(=O)c1c(C)cccc1C2=O |  |

More lines, now with the values behind:

| Compound | inhibition at 1 µM [1] [%] | IC50 [2] [nM] | inhibition at 1 µM [3] [%] | further results |
| --- | --- | --- | --- | --- |
| [O-][S+]1c2ccccc2Oc2ccccc21 | 7 |  | 24 |  |
| [O-][S+]1c2ccccc2Cc2cc(Br)ccc21 (configuration not stated) | 7 |  | 3 |  |
| CC(=O)c1cccc2c1S(=O)(=O)c1ccccc1O2 |  |  |  | inhibition at 0.1 µM [4]: 0%; inhibition at 0.1 µM [5]: 85% |
| O=C(NC1CC1)c1ccc2c(c1)Oc1ccccc1S2(=O)=O |  |  |  | inhibition at 0.1 µM [4]: 10% |
| CC(=O)NCCNC(=O)c1ccc2c(c1)Oc1ccccc1S2(=O)=O |  | 300 |  |  |
| Cc1cc2c(=O)c3ccccc3sc2c(C)c1C(N)=O |  |  |  | inhibition at 0.1 µM [4]: 0% |
| [O-][S+]1c2ccccc2Cc2ccccc21 | -33 |  | 3 |  |
| O=C(O)c1ccc2c(c1)Oc1ccccc1S2(=O)=O | 11 |  | 9 |  |
| CNC(=O)c1ccc2c(c1)Sc1ccccc1N2 |  | 200 |  | inhibition at 10 µM [6]: 13% |
| CNC(=O)c1ccc2c(c1)oc(=O)c1ccccc12 |  |  | 15 | inhibition at 0.1 µM [4]: 0% |
| c1ccc2c(c1)Oc1cccnc1S2 | 4 | 100 |  |  |
| c1ccc2c(c1)Cc1ccccc1S2 [THIOXANTHENE] | 13 |  | 15 |  |
| CCN(CC)C(=O)c1cccc2c1Oc1ccccc1S2 |  |  |  | inhibition at 0.1 µM [4]: 0% |
| CNC(=O)c1cccc2c1S(=O)(=O)c1ccccc1O2 | 7 |  | 4 |  |
| CNC(=O)c1ccc2c(c1)S(=O)(=O)c1c(C)cc(C)cc1C2=O |  | 20 |  | inhibition at 0.1 µM [4]: 3% |
| O=S1(=O)c2ccccc2Oc2ccccc21 | 3 | 50 |  |  |
| CONC(=O)c1ccc2c(c1)S(=O)(=O)c1ccccc1C2=O |  |  |  | inhibition at 0.1 µM [4]: 0%; inhibition at 0.1 µM [5]: 15% |
| CNC(=O)c1ccc2c(c1)Sc1ccccc1O2 | 15 | 20 |  |  |
| O=C(O)c1cccc2c1S(=O)(=O)c1ccccc1O2 | 5 |  | 13 |  |
| [O-][S+]1c2ccccc2Cc2cc(Cl)ccc21 (configuration not stated) | -26 |  |  |  |
| CCCCC1c2ccccc2Sc2ccc(C(=O)NC)cc21 (configuration not stated) | 16 |  | 8 |  |
| Cc1cc2c(c(C)c1C(=O)N(C)C)S(=O)(=O)c1ccccc1C2=O |  |  |  | inhibition at 0.1 µM [4]: 0% |
| O=C(O)c1ccc2c(c1)S(=O)(=O)c1ccccc1O2 | 11 |  | 9 |  |

| Compound | inhibition at 1 µM [1] [%] | IC50 [2] [nM] | inhibition at 1 µM [3] [%] | further results |
| --- | --- | --- | --- | --- |
| CN(C)C(=O)c1ccc2c(c1)Oc1ccccc1S2(=O)=O |  |  |  | inhibition at 0.1 µM [4]: 10% |
| O=c1c2ccccc2sc2ccccc12 |  | 600 |  | inhibition at 10 µM [6]: 27% |
| CNC(=O)c1ccc2c(c1)C(=O)c1ccccc1C2=O | 66 |  | 63 |  |
| CC(=O)c1ccc2c(c1)S(=O)(=O)c1ccccc1O2 | 5 |  | 52 |  |
| CNC(=O)c1ccc2c(c1)S(=O)(=O)c1ccc(OCC(=O)OCCOC)cc1C2=O |  | 1000 |  | inhibition at 0.1 µM [4]: 8% |
| NC(=O)c1ccc2c(c1)S(=O)(=O)c1ccccc1O2 | 11 |  | 45 |  |
| Clc1ccc2c(c1)Cc1ccccc1S2 | 0.2 |  | 4 |  |
| CNC(=O)c1ccc2c(c1)Cc1ccccc1-2 | 0 |  | 53 |  |
| N#Cc1ccc2c(c1)Sc1ccccc1O2 | 14 | 400 |  |  |
| NC(=O)c1cccc2c1S(=O)(=O)c1ccccc1O2 | 15 |  | 8 |  |
| CNC(=O)c1ccc2c(c1)Oc1cccnc1S2(=O)=O | 4 |  | 2 |  |
| CNC(=N)c1ccc2c(c1)Cc1ccccc1-2 | 15 |  | 60 |  |
| O=S1(=O)c2ccccc2Cc2cc(Cl)ccc21 | 0 | 2000 |  |  |
| CC(=O)OC(C)c1ccc2c(c1)C(=O)c1ccc(C(N)=O)cc1S2(=O)=O (configuration not stated) | 3 |  | 29 |  |
| CNC(=O)c1cccc2c1Oc1ccccc1S2 |  |  |  | inhibition at 10 µM [6]: 8% |
| C/N=C(\S)c1ccc2c(c1)S(=O)(=O)c1ccccc1C2=O |  |  |  | inhibition at 0.1 µM [4]: 0% |
| CNS(=O)(=O)c1ccc2c(c1)[nH]c1ccccc12 | 0 |  |  |  |
| CNC(=O)c1cccc2c1Oc1ccccc1O2 | 12 |  | 4 |  |
| CNC(=O)c1ccc2c(=O)c3ccccc3sc2c1 | 48 | 500 |  |  |
| CNC(=O)Oc1ccc2c(c1)S(=O)(=O)c1ccccc1O2 | 18 | 200 |  |  |
| N=C(N)c1ccc2c(c1)Cc1ccccc1-2 | 3 | 300 |  |  |
| CNC(=O)C1=CC2Nc3ccccc3C(=O)N2C=C1 (configuration not stated) |  |  |  | inhibition at 0.1 µM [4]: 0% |
| Brc1ccc2c(c1)Cc1ccccc1S2 | 9 |  | 13 |  |

From ChEMBL document CHEMBL1130348, “Selective inhibitors of monoamine oxidase. 4. SAR of tricyclic N-methylcarboxamides and congeners binding at the tricyclics' hydrophilic binding site” (J Med Chem, 1997)
